For test [1], the target named is T1, Neutrophil elastase (Homo sapiens) (UniProt P08246).
T1 sequence (whole entry): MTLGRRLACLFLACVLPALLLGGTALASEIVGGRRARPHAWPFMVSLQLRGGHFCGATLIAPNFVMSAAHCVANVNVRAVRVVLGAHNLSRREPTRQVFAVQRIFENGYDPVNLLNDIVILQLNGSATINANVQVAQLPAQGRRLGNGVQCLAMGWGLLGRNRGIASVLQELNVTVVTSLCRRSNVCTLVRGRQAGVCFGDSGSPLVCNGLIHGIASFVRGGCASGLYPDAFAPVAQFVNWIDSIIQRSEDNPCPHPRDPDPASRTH
Kind of test: elastase inhibitory activity, evaluated for second order rate constant (time-dependent inhibition). Put shortly: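 HLE-catalyzed hydrolysis of MeO-Suc-Ala-Ala-Pro-Ala-pNA was followed while enzyme inactivation was monitored for 15 min. Second-order rate constants (kobs/I, M-1 s-1) were derived from this time-dependent inactivation.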

Test [2] concerns the target T1, Neutrophil elastase (Homo sapiens). Kind of test: Percent inhibition in elastase-induced lung haemorrhage, when the compound is dosed orally at 30 mg/kg 30 min before challenge by HLE (Human leukocyte elastase). It counts as functional, organism-based. The arrangement: dose 30 mg/kg. Put shortly: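 Anesthetized hamsters received the compound orally 30 min before intratracheal instillation of 50 units HLE. After 3 h, hemoglobin in the lung lavage was measured spectrophotometrically. Percent inhibition of hemorrhage was calculated for the drug-treated group against the vehicle-only group.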

In the case of `CCC1(CC)C(=O)N(C(=O)NCc2ccc(C)cc2C)C1Oc1ccc(C(=O)O)cc1` (configuration not stated), in test [1], the second order rate constant kobs/[I] came out at 1500 M⁻¹ s⁻¹. In test [2], the inhibition worked out at 45%.

In turn, `CCC1(CC)C(=O)N(C(=O)NCc2ccc(C)cc2)C1Oc1ccc(C(=O)O)cc1` (configuration not stated) had a second order rate constant kobs/[I] in test [1] of 4000 M⁻¹ s⁻¹. Moreover, in test [2], the inhibition was determined as 86%.

Compound `CCC1(CC)C(=O)N(C(=O)NCc2cccc3ccccc23)C1Oc1ccc(C(=O)O)cc1` (configuration not stated) returned a second order rate constant kobs/[I] in test [1] of 8400 M⁻¹ s⁻¹.

With `CCC1(CC)C(=O)N(C(=O)NCc2ccccc2O)C1Oc1ccc(C(=O)O)cc1` (configuration not stated), in test [1], the second order rate constant kobs/[I] stood at 1500 M⁻¹ s⁻¹. In test [2], the inhibition is -2%.

In the case of `CCC1(CC)C(=O)N(C(=O)NCc2ccc(OC)c(C)c2)C1Oc1ccc(C(=O)O)cc1` (configuration not stated), in test [1], the second order rate constant kobs/[I] was found to be 13100 M⁻¹ s⁻¹. In test [2], the inhibition stood at 64%.

Regarding `CCC1(CC)C(=O)N(C(=O)NCc2ccccc2N)C1Oc1ccc(C(=O)O)cc1` (configuration not stated), in test [1], the second order rate constant kobs/[I] was 1200 M⁻¹ s⁻¹. In addition, the inhibition in test [2] was 73%.

`CCC1(CC)C(=O)N(C(=O)NCc2ccsc2)C1Oc1ccc(C(=O)O)cc1` (configuration not stated) gave a second order rate constant kobs/[I] in test [1] of 1300 M⁻¹ s⁻¹. Further, the inhibition in test [2] was 53%.

The compound `CCCCNC(=O)N1C(=O)C(CC)(CC)C1Oc1ccc(C(=O)O)cc1` (configuration not stated) registered a second order rate constant kobs/[I] in test [1] of 800 M⁻¹ s⁻¹. Besides, in test [2], the inhibition was found to be 45%.

Consider `CCC1(CC)C(=O)N(C(=O)NCCCC(O)c2ccccc2)C1Oc1ccc(C(=O)O)cc1` (configuration not stated), for which the second order rate constant kobs/[I] in test [1] was found to be 5100 M⁻¹ s⁻¹.

The compound `CCC1(CC)C(=O)N(C(=O)NCc2ccc(SC)cc2)C1Oc1ccc(C(=O)O)cc1` (configuration not stated) returned a second order rate constant kobs/[I] in test [1] of 9400 M⁻¹ s⁻¹. In test [2], the inhibition turned out to be 28%.

`CCC1(CC)C(=O)N(C(=O)NCCCOc2ccccc2)C1Oc1ccc(C(=O)O)cc1` (configuration not stated) came in with a second order rate constant kobs/[I] in test [1] of 3500 M⁻¹ s⁻¹. Further, the inhibition in test [2] came out at 40%.

Consider `CCC1(CC)C(=O)N(C(=O)NCc2ccc(C(C)=O)cc2)C1Oc1ccc(C(=O)O)cc1` (configuration not stated), for which the second order rate constant kobs/[I] in test [1] is 5900 M⁻¹ s⁻¹. In addition, the inhibition in test [2] was 37%.

For the compound `CCC1(CC)C(=O)N(C(=O)NCc2ccccc2)C1Oc1ccc(C(=O)O)cc1` (configuration not stated), the second order rate constant kobs/[I] in test [1] turned out to be 1500 M⁻¹ s⁻¹. Besides, the inhibition in test [2] was determined as 56%.

In test [1], `CCC1(CC)C(=O)N(C(=O)NCc2ccccc2C)C1Oc1ccc(C(=O)O)cc1` (configuration not stated) gave a second order rate constant kobs/[I] of 700 M⁻¹ s⁻¹. Moreover, in test [2], the inhibition was 33%.

In test [1], `CCC1(CC)C(=O)N(C(=O)NCc2ccc(C)c(C)c2)C1Oc1ccc(C(=O)O)cc1` (configuration not stated) displayed a second order rate constant kobs/[I] of 21000 M⁻¹ s⁻¹. Besides, the inhibition in test [2] came to 52%.

Regarding `CCC1(CC)C(=O)N(C(=O)NCCc2ccccc2)C1Oc1ccc(C(=O)O)cc1` (configuration not stated), the second order rate constant kobs/[I] in test [1] came out at 1300 M⁻¹ s⁻¹. The inhibition in test [2] stood at 33%.

Compound `CCC1(CC)C(=O)N(C(=O)NCc2ccc(N)cc2)C1Oc1ccc(C(=O)O)cc1` (configuration not stated) gave a second order rate constant kobs/[I] in test [1] of 1800 M⁻¹ s⁻¹. For the same compound, the inhibition in test [2] came out at 2%.

In turn, `CCC1(CC)C(=O)N(C(=O)NCCCCc2ccccc2)C1Oc1ccc(C(=O)O)cc1` (configuration not stated) gave a second order rate constant kobs/[I] in test [1] of 9200 M⁻¹ s⁻¹. Further, the inhibition in test [2] was 35%.

Compound `CCC1(CC)C(=O)N(C(=O)NCCCC(=O)c2ccccc2)C1Oc1ccc(C(=O)O)cc1` (configuration not stated) yielded a second order rate constant kobs/[I] in test [1] of 2000 M⁻¹ s⁻¹. Also, in test [2], the inhibition came to 0%.

In test [1], `CCC1(CC)C(=O)N(C(=O)NCc2ccc(OCc3ccccc3)cc2)C1Oc1ccc(C(=O)O)cc1` (configuration not stated) registered a second order rate constant kobs/[I] of 12000 M⁻¹ s⁻¹. The inhibition in test [2] is -9%.

Turning to `CCC1(CC)C(=O)N(C(=O)NCc2ccc(C(N)=O)cc2)C1Oc1ccc(C(=O)O)cc1` (configuration not stated), the second order rate constant kobs/[I] in test [1] was determined as 4300 M⁻¹ s⁻¹. Further, the inhibition in test [2] was 10%.

Turning to `CCC1(CC)C(=O)N(C(=O)NCc2ccc3c(c2)OCO3)C1Oc1ccc(C(=O)O)cc1` (configuration not stated), in test [1], the second order rate constant kobs/[I] worked out at 5000 M⁻¹ s⁻¹. In test [2], the inhibition was determined as 10%.

For `CCC1(CC)C(=O)N(C(=O)NCCC(=O)c2ccccc2)C1Oc1ccc(C(=O)O)cc1` (configuration not stated), in test [1], the second order rate constant kobs/[I] was determined as 2100 M⁻¹ s⁻¹. For the same compound, the inhibition in test [2] worked out at 8%.

`CCC1(CC)C(=O)N(C(=O)NCc2ccc(O)cc2)C1Oc1ccc(C(=O)O)cc1` (configuration not stated) registered a second order rate constant kobs/[I] in test [1] of 3000 M⁻¹ s⁻¹.

With `CCC1(CC)C(=O)N(C(=O)NCc2cc(C)cc(C)c2)C1Oc1ccc(C(=O)O)cc1` (configuration not stated), in test [1], the second order rate constant kobs/[I] came out at 14700 M⁻¹ s⁻¹. In addition, the inhibition in test [2] came out at 69%.

In the case of `CCC1(CC)C(=O)N(C(=O)NCCCCCc2ccccc2)C1Oc1ccc(C(=O)O)cc1` (configuration not stated), in test [1], the second order rate constant kobs/[I] was found to be 4800 M⁻¹ s⁻¹. Further, the inhibition in test [2] stood at 15%.

Take `CCC1(CC)C(=O)N(C(=O)NCCCCCCc2ccccc2)C1Oc1ccc(C(=O)O)cc1` (configuration not stated): the second order rate constant kobs/[I] in test [1] amounted to 5000 M⁻¹ s⁻¹. The inhibition in test [2] was found to be 14%.

For the compound `CCC1(CC)C(=O)N(C(=O)NCc2ccc3ccccc3c2)C1Oc1ccc(C(=O)O)cc1` (configuration not stated), the second order rate constant kobs/[I] in test [1] was determined as 21300 M⁻¹ s⁻¹. Moreover, the inhibition in test [2] came to 37%.

With `CCC1(CC)C(=O)N(C(=O)NCc2ccc(C)c(OC)c2)C1Oc1ccc(C(=O)O)cc1` (configuration not stated), in test [1], the second order rate constant kobs/[I] was 6500 M⁻¹ s⁻¹. In addition, in test [2], the inhibition stood at 76%.

In test [1], `CCCCCCCCCNC(=O)N1C(=O)C(CC)(CC)C1Oc1ccc(C(=O)O)cc1` (configuration not stated) showed a second order rate constant kobs/[I] of 8300 M⁻¹ s⁻¹.

In turn, `CCC1(CC)C(=O)N(C(=O)NCCCc2ccccc2)C1Oc1ccc(C(=O)O)cc1` (configuration not stated) showed a second order rate constant kobs/[I] in test [1] of 4500 M⁻¹ s⁻¹. For the same compound, in test [2], the inhibition worked out at 12%.

Regarding `CCC1(CC)C(=O)N(C(=O)NCc2ccc(-c3ccccc3)cc2)C1Oc1ccc(C(=O)O)cc1` (configuration not stated), the second order rate constant kobs/[I] in test [1] is 23200 M⁻¹ s⁻¹. Besides, in test [2], the inhibition stood at 24%.

In test [1], `CCC1(CC)C(=O)N(C(=O)NCC2CCCCC2)C1Oc1ccc(C(=O)O)cc1` (configuration not stated) yielded a second order rate constant kobs/[I] of 1400 M⁻¹ s⁻¹. Further, the inhibition in test [2] was 0%.

As to `CCC1(CC)C(=O)N(C(=O)NCc2ccccc2)C1Oc1ccc(CC(=O)O)cc1` (configuration not stated), the second order rate constant kobs/[I] in test [1] was determined as 3200 M⁻¹ s⁻¹. Moreover, in test [2], the inhibition turned out to be 71%.

In test [1], `CCC1(CC)C(=O)N(C(=O)NCc2ccc([N+](=O)[O-])cc2)C1Oc1ccc(C(=O)O)cc1` (configuration not stated) registered a second order rate constant kobs/[I] of 5100 M⁻¹ s⁻¹. In test [2], the inhibition stood at 22%.

As to `CCC1(CC)C(=O)N(C(=O)NCc2ccc(F)cc2)C1Oc1ccc(C(=O)O)cc1` (configuration not stated), in test [1], the second order rate constant kobs/[I] was 2300 M⁻¹ s⁻¹. Moreover, the inhibition in test [2] amounted to 4%.

In test [1], `CCc1ccc(CNC(=O)N2C(=O)C(CC)(CC)C2Oc2ccc(C(=O)O)cc2)cc1` (configuration not stated) registered a second order rate constant kobs/[I] of 8200 M⁻¹ s⁻¹. Moreover, the inhibition in test [2] is 46%.

With `CCC1(CC)C(=O)N(C(=O)NCc2ccc(C(=O)O)cc2)C1Oc1ccc(C(=O)O)cc1` (configuration not stated), the second order rate constant kobs/[I] in test [1] stood at 2200 M⁻¹ s⁻¹. For the same compound, the inhibition in test [2] stood at 25%.

For `CCN(Cc1ccccc1)C(=O)N1C(=O)C(CC)(CC)C1Oc1ccc(C(=O)O)cc1` (configuration not stated), the second order rate constant kobs/[I] in test [1] was 2300 M⁻¹ s⁻¹. Further, the inhibition in test [2] came to 34%.

Turning to `CCC1(CC)C(=O)N(C(=O)NCc2cccc(C)c2)C1Oc1ccc(C(=O)O)cc1` (configuration not stated), the second order rate constant kobs/[I] in test [1] turned out to be 7000 M⁻¹ s⁻¹. Moreover, the inhibition in test [2] was found to be 47%.

`CCC1(CC)C(=O)N(C(=O)NCc2ccc(C)cc2)C1Oc1ccc(CC(=O)O)cc1` (configuration not stated): the second order rate constant kobs/[I] in test [1] amounted to 4500 M⁻¹ s⁻¹. Moreover, in test [2], the inhibition turned out to be 72%.

`CCC1(CC)C(=O)N(C(=O)NCCCCOc2ccccc2)C1Oc1ccc(C(=O)O)cc1` (configuration not stated) yielded a second order rate constant kobs/[I] in test [1] of 3400 M⁻¹ s⁻¹. For the same compound, the inhibition in test [2] was determined as 30%.

On to `CCC1(CC)C(=O)N(C(=O)NCc2ccc(Cl)cc2)C1Oc1ccc(C(=O)O)cc1` (configuration not stated), for which the second order rate constant kobs/[I] in test [1] was determined as 3400 M⁻¹ s⁻¹. Moreover, the inhibition in test [2] came out at 29%.

`CCC1(CC)C(=O)N(C(=O)NCc2ccc(-c3ccccc3)cc2)C1Oc1ccc(CC(=O)O)cc1` (configuration not stated): the second order rate constant kobs/[I] in test [1] came out at 29000 M⁻¹ s⁻¹. Besides, the inhibition in test [2] stood at 19%.

Take `CCC1(CC)C(=O)N(C(=O)NCc2cccs2)C1Oc1ccc(C(=O)O)cc1` (configuration not stated): the second order rate constant kobs/[I] in test [1] was 4900 M⁻¹ s⁻¹. For the same compound, in test [2], the inhibition is 52%.

As for `CCC1(CC)C(=O)N(C(=O)NCc2ccco2)C1Oc1ccc(C(=O)O)cc1` (configuration not stated), the second order rate constant kobs/[I] in test [1] was determined as 5200 M⁻¹ s⁻¹. Besides, the inhibition in test [2] amounted to 58%.

`CCC1(CC)C(=O)N(C(=O)NCc2ccc(N(C)C)cc2)C1Oc1ccc(C(=O)O)cc1` (configuration not stated) gave a second order rate constant kobs/[I] in test [1] of 10000 M⁻¹ s⁻¹. The inhibition in test [2] is 25%.

For `CCC1(CC)C(=O)N(C(=O)NCc2ccc(OC)cc2)C1Oc1ccc(C(=O)O)cc1` (configuration not stated), the second order rate constant kobs/[I] in test [1] was 5200 M⁻¹ s⁻¹. The inhibition in test [2] was found to be 60%.

The values above are taken from ChEMBL document CHEMBL1126197, “Orally active beta-lactam inhibitors of human leukocyte elastase-1. Activity of 3,3-diethyl-2-azetidinones” (J Med Chem, 1992).
